Rows were chosen to be rich in hits. Some 3.8% of all compounds tested hit in one or more screens of this group.
FGF22 binding = binders of recombinant human FGF22 by thermal shift; activity (Tm shift, normalised), % at 9.99 µM; 340,000 compounds, 1.5% hits; SYPRO orange fluorescence; percent of sucrose octasulfate shift, DMSO zero; Q9HCT0;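 active = mean Tm shift, scaled 0 neutral to 100 positive control, at about 1.3% or above, every replicate too, limit read from the data; inconclusive = no clear call, values can overlap the other calls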
Target sequence (Q9HCT0 whole entry, looked up): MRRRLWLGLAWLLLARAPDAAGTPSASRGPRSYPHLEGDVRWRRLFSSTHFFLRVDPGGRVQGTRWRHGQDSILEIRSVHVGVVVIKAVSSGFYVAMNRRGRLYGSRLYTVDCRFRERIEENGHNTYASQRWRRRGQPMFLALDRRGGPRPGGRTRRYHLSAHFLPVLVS
Xi reactivation = X-chromosome reactivation activator; XiGFP mouse fibroblasts, % GFP-positive cells imaging, 3 d; cells co-treated with 5-aza-dC sensitizer; scaled so ellipticine positive control = 100%; activation, % at 7.58 µM; 360,000 compounds, 0.055% hits; AID 743238;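 active = mean normalized replicate activation at least 10% and every replicate at or above 10%; inconclusive = only one of the two criteria met; inactive = mean below 10% and not all replicates reach 10%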;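 note: 0% = median of on-plate neutral control wells and 100% = ellipticine 6 µM median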
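System: 68-5-11 XiGFP fibroblast line | Buffer or medium: DMEM containing 5-aza-dC | Compound: Single point | Times: Compounds 3 days, fix/stain 15 min at room temperature | Benchmarks: Positive control ellipticine, 6 µM final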
SIRT5 block = blocks human SIRT5 desuccinylation of peptide. 330,000 compounds, 1.1% hits. Purified SirT5, succinyl-peptide AMC, trypsin-coupled fluorescence. AID 652115. Q9NXA8. inhibition, % at 15 µM; in the data active = inhibition above about 15%; inconclusive = no clear call, values can overlap the other calls
Target sequence (Q9NXA8 whole entry, looked up): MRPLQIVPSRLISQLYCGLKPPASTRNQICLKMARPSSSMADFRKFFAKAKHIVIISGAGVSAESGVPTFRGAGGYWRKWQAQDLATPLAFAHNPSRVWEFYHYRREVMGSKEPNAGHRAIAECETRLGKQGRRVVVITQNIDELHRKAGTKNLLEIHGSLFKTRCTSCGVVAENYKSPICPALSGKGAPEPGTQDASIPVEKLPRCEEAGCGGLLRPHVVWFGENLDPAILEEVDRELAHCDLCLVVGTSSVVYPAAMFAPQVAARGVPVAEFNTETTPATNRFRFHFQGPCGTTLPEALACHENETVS
DENV2 CPE rescue = DENV2-induced cell death inhibition. CPE inhibition, % at 9.99 µM. 350,000 compounds, 1.7% hits. AID 651640. DENV2-infected cells, cytopathic effect rescue, plate reader; in the data active = CPE inhibition above about 20%, passing the limit was not always enough; inconclusive = no clear call, values can overlap the other calls; tested in BHK-21 cells;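 note: 0% = median of neutral control wells and 100% = median of positive control wells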
ARNT TACC3 PPI = disruptors of human ARNT/TACC3 interaction. Q9Y6A5. AlphaScreen His-ARNT PAS-B/GST-TACC3 binding, luminescence; TACC3 fragment carries E629A point mutation. AID 623870. inhibition, % at 9.99 µM. 390,000 compounds, 0.66% hits;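 active = mean inhibition of replicates at least 50% and at least half of replicates each reaching 50%; inconclusive = half or more replicates reach 50% but mean below 50%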;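 note: 0% = complete ARNT plus TACC3 wells and 100% = ARNT alone without TACC3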
FN deposit inh = fibronectin deposition inhibition; inhibition, % at 12.6 µM; AID 743247; AH1F fibroblasts, Alexa488-fibronectin deposition fluorescence, overnight; 350,000 compounds, 0.086% hits;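 active = mean inhibition across replicates of 30% or more, regardless of how many single replicates reach that level; inconclusive = mean under 30% yet at least half of replicates reach 30%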;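 note: positive control wells lacked labelled fibronectin entirely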
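Schedule: 1 h cell adhesion before compound, then overnight fibronectin incubation; test system: AH1F fibroblast monolayer depositing Alexa488-labelled fibronectin into matrix; quantity: 10000 AH1F cells per well; probe or stimulus: fluorescent fibronectin at 24 nM final; signal: fluorescence, ex 485 nm, em 525 nm; evaluation: percent inhibition as loss of matrix-bound fibronectin fluorescence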
Starred values were filed as active, the others as inactive; ! = not active in a repeat.

CC(=O)N(C)C[C@H]1Oc2ncc(C3=CCCC3)cc2C(=O)N([C@H](C)CO)C[C@H]1C was read as FGF22 binding 0.0, Xi reactivation 0.0, SIRT5 block 33.9*, DENV2 CPE rescue 18.4, ARNT TACC3 PPI 3.7 and FN deposit inh -0.7.
Cc1cccc(S(=O)(=O)N[C@H]2CC[C@@H](CCn3cc(-c4ccccn4)nn3)O[C@H]2CO)c1 was read as FGF22 binding 0.1, Xi reactivation -0.1, SIRT5 block -1.5, DENV2 CPE rescue -3.2 and FN deposit inh 2.5.
For CCN1CCN(C(=O)/C=C/c2ccccc2[N+](=O)[O-])CC1 the results were FGF22 binding -0.2, Xi reactivation 0.0, SIRT5 block -2.4, DENV2 CPE rescue -4.7, ARNT TACC3 PPI -3.8 and FN deposit inh 2.7.
`COc1ccccc1-c1cc(C(F)(F)F)nc(S(=O)(=O)CCCC(=O)NCc2ccc(F)cc2)n1` gave FGF22 binding 1.4*, Xi reactivation -0.1, SIRT5 block -4.5, DENV2 CPE rescue 6.5, ARNT TACC3 PPI -5.3 and FN deposit inh -4.7.
`CC(=O)c1cccc(NC(=O)CSc2ccc(-c3ccc4c(c3)OCO4)nn2)c1` gave FGF22 binding 0.0, Xi reactivation 0.0, SIRT5 block -2.6, DENV2 CPE rescue 0.9, ARNT TACC3 PPI -3.2 and FN deposit inh 1.3.
CN(C)C(N)=NCCC[C@H](N)C(=O)O was read as FGF22 binding -0.1, Xi reactivation -0.1, SIRT5 block 0.6, DENV2 CPE rescue 11.2 and ARNT TACC3 PPI active.
Cc1noc(C)c1S(=O)(=O)Nc1ccc2c(c1)CC(=O)N([C@@H](C)CO)C[C@H](C)[C@H](CN(C)Cc1ccccc1)O2 was read as FGF22 binding 0.1, Xi reactivation 1.1, SIRT5 block -4.1, DENV2 CPE rescue 7.7 and ARNT TACC3 PPI -8.8.
Screening Cc1cccc(N2CCN(C(=O)CCc3nc4ccccc4[nH]3)CC2C)c1 (configuration not stated) returned FGF22 binding -0.3, Xi reactivation 0.7, SIRT5 block 16.9*, DENV2 CPE rescue 5.4, ARNT TACC3 PPI -9.6 and FN deposit inh -2.2.
Screening O=C(C[n+]1ccccc1)N/N=C/c1ccccc1Cl returned FGF22 binding 0.3, Xi reactivation 0.4, SIRT5 block 3.0, DENV2 CPE rescue -2.2, ARNT TACC3 PPI -6.9 and FN deposit inh -1.1.
`CC(C)Cn1c(=S)[nH]c2cc(C(=O)NCc3ccccc3F)ccc2c1=O` gave FGF22 binding -0.2, Xi reactivation 0.2, SIRT5 block 1.6, DENV2 CPE rescue 62.1* and FN deposit inh -6.4.
For Cc1cccnc1NC(=O)c1cccc(S(=O)(=O)N2CCCC2)c1 the results were FGF22 binding 0.2, Xi reactivation 0.3, SIRT5 block -0.2, DENV2 CPE rescue 31.2*, ARNT TACC3 PPI -2.9 and FN deposit inh -0.6.
`NC(=O)C1(c2ccccc2)OC1c1ccccc1` (configuration not stated) gave FGF22 binding 0.4, Xi reactivation 0.5, DENV2 CPE rescue 41.4*, ARNT TACC3 PPI 7.3 and FN deposit inh 0.2.
For O=C(NCc1ccccc1)c1ccc(-c2cn[nH]c2)c2ccoc12 the results were FGF22 binding -0.2, Xi reactivation 0.3, SIRT5 block -4.8, DENV2 CPE rescue -6.3 and FN deposit inh 34.7*.
O=C(NC(=S)Nc1cc(S(=O)(=O)N2CCOCC2)ccc1O)c1ccco1 was read as FGF22 binding 5.5*, Xi reactivation 0.0, SIRT5 block 1.3, DENV2 CPE rescue -2.1, ARNT TACC3 PPI 2.5 and FN deposit inh 22.0.
For N#C[C@H]1N[C@@H](CO)[C@H]1c1ccc(C#CC2CCCC2)cc1 the results were FGF22 binding 0.6, Xi reactivation 0.1, SIRT5 block -3.7, DENV2 CPE rescue -1.3, ARNT TACC3 PPI -16.3 and FN deposit inh -6.5.
Screening CC(C)NC(=O)N(C)C[C@H]1OCc2cnnn2CCCC(=O)N([C@H](C)CO)C[C@@H]1C returned FGF22 binding 0.5, Xi reactivation -0.1, SIRT5 block -1.9, DENV2 CPE rescue 91.8*!, ARNT TACC3 PPI -12.8 and FN deposit inh 4.3.
Screening CC1CC(C)CN(C(=O)COC(=O)c2ccc([N+](=O)[O-])o2)C1 (configuration not stated) returned FGF22 binding -0.2, Xi reactivation 0.3, SIRT5 block -0.4, DENV2 CPE rescue -2.8, ARNT TACC3 PPI -1.3 and FN deposit inh -1.6.
Screening C[C@@H]1CN([C@@H](C)CO)C(=O)Cc2cc(NS(=O)(=O)c3ccc(Cl)cc3)ccc2O[C@@H]1CN(C)Cc1ccc(Oc2ccccc2)cc1 returned FGF22 binding 0.3, Xi reactivation -0.5, SIRT5 block 4.1, DENV2 CPE rescue 7.3, ARNT TACC3 PPI -0.8 and FN deposit inh 2.9.
For O=C(CSc1ccccc1C(=O)O)NCc1ccccc1 the results were FGF22 binding -0.2, Xi reactivation -0.1, SIRT5 block 15.3*, DENV2 CPE rescue 4.9, ARNT TACC3 PPI 3.3 and FN deposit inh -8.4.
Screening COC(=O)c1cccc(-c2ccc(C(c3c(C)[nH][nH]c3=O)c3c(C)[nH][nH]c3=O)o2)c1 returned FGF22 binding -0.4, Xi reactivation 0.2, SIRT5 block 0.2, DENV2 CPE rescue -3.2, ARNT TACC3 PPI 63.7* and FN deposit inh -0.7.
`CCOC(=O)N1CCN(C2=C(NS(=O)(=O)c3ccc(NC(C)=O)cc3)C(=O)c3ccccc3C2=O)CC1` gave FGF22 binding -0.4, Xi reactivation 0.0, SIRT5 block 1.5, DENV2 CPE rescue inconclusive, ARNT TACC3 PPI 31.2* and FN deposit inh 2.3.
Screening C=CCc1cccc(/C=N/NC(=O)CNc2ccccc2)c1O returned ARNT TACC3 PPI 0.4.
`COc1cccc(CN(C)C(=O)[C@@H](Cc2ccccc2)NC(=O)[C@H]2O[C@@H](n3ccc(=O)[nH]c3=O)[C@H](O)[C@@H]2O)c1` gave FGF22 binding 0.1, Xi reactivation 0.3, SIRT5 block 0.6, DENV2 CPE rescue 21.6* and FN deposit inh -1.0.
Screening CCN1[C@H](C(=O)NCCN2CCCCC2)[C@@H](CO)[C@@H]2Cn3c(ccc(-c4ccc(OC)cc4)c3=O)[C@@H]21 returned FGF22 binding -0.1, Xi reactivation 0.5, SIRT5 block -7.8, DENV2 CPE rescue 13.4 and ARNT TACC3 PPI 5.9.
Screening CC1=Nn2c(nnc2-c2ccccc2F)SC1 returned ARNT TACC3 PPI 2.7 and FN deposit inh -3.5.

Assay outcomes: PubChem BioAssay, Broad Institute
